Laboratory results as given in ChEMBL document CHEMBL1275590, “Novel arylimidamides for treatment of visceral leishmaniasis” (Antimicrob Agents Chemother, 2010).
Calls of active or inactive are those of the source.

How the values were obtained:
[1] = Volume of distribution in Swiss Webster mouse at 4.9 mg/kg, iv by HPLC-MS/MS analysis; type: ADME, organism-based; design: dose 4.9 mg/kg, route intravenous; conditions: in vivo
Outline: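 Male Swiss Webster mice (n = 3 per time point) got a single tail-vein bolus over ~10 to 20 s, 5 ml/kg. Compound was dissolved in sterile water at 2× and diluted 1:1 with 2× saline. Terminal blood was taken from 5 min to 72 h, and plasma was quantified by HPLC-MS/MS. Vss came from noncompartmental analysis.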

[2] = tested on: Mus musculus; test: Toxicity in BALB/c mouse assessed as hypoactivity at 100 mg/kg/day, ip after second dose; type: organism-based; design: route intraperitoneal; conditions: in vivo
[3] = tested on: Mus musculus; test: Hepatotoxicity in BALB/c mouse assessed as AST level in serum at 10 mg/kg/day, iv administered for five days (Rvb= 65 U/L); type: toxicity, organism-based; design: route intravenous; conditions: in vivo
[4] = tested on: Mus musculus; test: Renal toxicity in BALB/c mouse assessed as phosphorus level in serum at 10 mg/kg/day, iv administered for five days ((Rvb= 6.1 mg/dl); type: organism-based; design: route intravenous; conditions: in vivo
Outline: (§1)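 Female BALB/c mice (n = 5 per dose), dosed once daily for 5 consecutive days p.o. (20 ml/kg) or i.v. (10 ml/kg) with compound in sterile water, prepared fresh daily under yellow light. Vehicle controls n = 5 per route. Clinical observations, body weights, serum chemistry and hematology on day 6 before necropsy; histopathology of formalin-fixed tissues. Chemistry analysed by one-way ANOVA with Dunnett's posttest.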

[5] = Cmax in Swiss Webster mouse at 4.9 mg/kg, iv by HPLC-MS/MS analysis; type: ADME, organism-based; design: dose 4.9 mg/kg, route intravenous; conditions: in vivo
Outline: (§2)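 Male Swiss Webster mice, n = 3 per time point. For i.v., the compound was dissolved in sterile water, diluted 1:1 with 2× saline, and given as a tail-vein bolus over ~10–20 s. For p.o., it was given by gavage in sterile water. Dose volume was 5 ml/kg. Terminal plasma was taken from 5 min to 72 h and measured by HPLC-MS/MS (calibration 2.5–10,000 nM). Parameters came from noncompartmental analysis.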

[6] = tested on: Mus musculus; test: Toxicity in BALB/c mouse assessed as occurrence of tremor at 30 mg/kg, iv; type: organism-based; design: dose 30 mg/kg, route intravenous; conditions: in vivo
Outline: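 Single-dose escalation: female BALB/c mice (n = 1 per dose level) given one i.v. dose in sterile water (10 ml/kg), 5–50 mg/kg, observed for 2 days.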

[7] = Cmax in Swiss Webster mouse at 16.5 mg/kg, po by HPLC-MS/MS analysis; type: ADME, organism-based; design: dose 16.5 mg/kg, route oral; conditions: in vivo; outline: as §2
[8] = tested on: Mus musculus; test: Hepatotoxicity in BALB/c mouse assessed as ALT level in serum at 150 mg/kg/day, po administered for five days (Rvb= 36 U/L); type: toxicity, organism-based; design: route oral; conditions: in vivo
[9] = tested on: Mus musculus; test: Renal toxicity in BALB/c mouse assessed as blood urea nitrogen level in serum at 10 mg/kg/day, iv administered for five days (Rvb= 20 mg/dl); type: organism-based; design: route intravenous; conditions: in vivo; outline: as §1
[10] = tested on: Mus musculus; test: Toxicity in BALB/c mouse assessed as occurrence of hemorrhage at 150 mg/kg/day, po; type: organism-based; design: route oral; conditions: in vivo; outline: as §1
[11] = Oral bioavailability in Swiss Webster mouse at 131 mg/kg by HPLC-MS/MS analysis; type: ADME, organism-based; conditions: in vivo
Outline: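 Male Swiss Webster mice (n = 3 per time point), single dose by oral gavage (sterile water solution) or tail-vein bolus i.v. (water diluted 1:1 with 2× saline, over ~10–20 s); dose volume 5 ml/kg. Terminal blood sampled from 5 min to 72 h postdose; plasma quantified by HPLC-MS/MS (positive-ion SRM). Noncompartmental analysis gave Cmax, Tmax, AUC0-∞, CL, Vss; bioavailability from p.o. versus i.v. exposure.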

[12] = tested on: Mus musculus; test: AUC (0 to infinity) in Swiss Webster mouse at 16.5 mg/kg, po by HPLC-MS/MS analysis; type: ADME, organism-based, Plasma; design: time infinity, dose 16.5 mg/kg, route oral; conditions: in vivo; outline: as §2
[13] = Cmax in Swiss Webster mouse at 131 mg/kg, po by HPLC-MS/MS analysis; type: ADME, organism-based; design: dose 131 mg/kg, route oral; conditions: in vivo; outline: as §2
[14] = Half life in Swiss Webster mouse at 66 mg/kg, po by HPLC-MS/MS analysis; type: ADME, organism-based; design: dose 66 mg/kg, route oral; conditions: in vivo; outline: as §2
[15] = tested on: Leishmania donovani; test: Antileishmanial activity against Leishmania donovani WR378 infected in golden Syrian hamster assessed as reduction in liver parasitemia at 50 mg/kg/day, po administered for five days; type: functional; conditions: 120 h
Outline: (§3)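 11-day golden hamster VL model adapted from an 8-day method, using L. donovani WR378 metacyclic promastigotes. Dosing was oral, once daily for 5 days. Animals were euthanized on day 11 post-infection. Liver, spleen and femoral bone marrow (flushed with Schneider's medium) were harvested.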

[16] = tested on: Mus musculus; test: Toxicity in BALB/c mouse assessed as occurrence of tremor at 20 mg/kg/day, iv administered for five days measured on day 2; type: organism-based; design: route intravenous; conditions: in vivo; outline: as §1
[17] = Induction of mutagenicity in Salmonella serovar Typhimurium TA 100 assessed as number of revertant colonies at 50 ug by Ames assay in presence of Aroclor 1254-induced rat liver S9 metabolic activation system; type: toxicity, subcellular, Salmonella enterica subsp. enterica serovar Typhimurium
Outline: (§4)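 Ames plate incorporation with S. Typhimurium TA98 and TA100, with or without Aroclor 1254-induced rat liver S9 (10% vol/vol). Compound was dissolved in sterile water and serially diluted to 1–500 μg/plate. Positive controls were 2-nitrofluorene and sodium azide without S9, and 2-aminoanthracene with S9; sterile water and DMSO served as vehicles. Revertant colonies and background lawn were scored. A mutagen was defined as a mean revertant count at least 2-fold over solvent control. Single experiment.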

[18] = Half life in Swiss Webster mouse at 5 mg/kg, iv by HPLC-MS/MS analysis; type: ADME, organism-based; design: dose 5 mg/kg, route intravenous; conditions: in vivo; outline: as §2
[19] = Induction of mutagenicity in Salmonella serovar Typhimurium TA 98 assessed as number of revertant colonies at 1 ug by Ames assay in presence of Aroclor 1254-induced rat liver S9 metabolic activation system; type: toxicity, subcellular, Salmonella enterica subsp. enterica serovar Typhimurium; outline: as §4
[20] = Induction of mutagenicity in Salmonella serovar Typhimurium TA 98 assessed as number of revertant colonies at 10 ug by Ames assay; type: toxicity, Salmonella enterica subsp. enterica serovar Typhimurium; conditions: in vivo; outline: as §4
[21] = tested on: Mus musculus; test: Volume of distribution in Swiss Webster mouse at 70 mg/kg, po by HPLC-MS/MS analysis; type: ADME, organism-based; design: dose 70 mg/kg, route oral; conditions: in vivo
Outline: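 Male Swiss Webster mice (n = 3 per time point) got a single oral gavage dose in sterile water, 5 ml/kg. The 5 mM formulation was a clear solution; the 20 and 40 mM formulations were gelatinous. Terminal blood was collected from 5 min to 72 h postdose, and plasma was analysed by HPLC-MS/MS. Volume of distribution came from noncompartmental analysis.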

[22] = tested on: Leishmania donovani; test: Antileishmanial activity against Leishmania donovani WR378 infected in golden Syrian hamster assessed as reduction in spleen parasitemia at 100 mg/kg/day, po administered for five days; type: functional; conditions: 120 h; outline: as §3
[23] = Induction of mutagenicity in Salmonella serovar Typhimurium TA 98 assessed as number of revertant colonies at 100 ug by Ames assay; type: toxicity, Salmonella enterica subsp. enterica serovar Typhimurium; conditions: in vivo; outline: as §4
[24] = tested on: Leishmania donovani; test: Antileishmanial activity against Leishmania donovani promastigotes in po dosed BALB/c mouse assessed as inhibition of liver parasitemia; type: functional, organism-based
Outline: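 Murine VL model in L. donovani-infected mice. Compounds were dissolved in water and given i.p. or p.o. once daily for 5 days (4 days for one i.p. regimen). Liver parasitemia was compared with untreated controls by unpaired Student's t test, P ≤ 0.05.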

[25] = tested on: Leishmania donovani; test: Antileishmanial activity against Leishmania donovani WR378 infected in golden Syrian hamster assessed as reduction in bone marrow parasitemia at 50 mg/kg/day, po administered for five days; type: functional; conditions: 120 h; outline: as §3
[26] = Induction of mutagenicity in Salmonella serovar Typhimurium TA 100 assessed as number of revertant colonies at 500 ug by Ames assay; type: toxicity, Salmonella enterica subsp. enterica serovar Typhimurium; conditions: in vivo; outline: as §4

In the case of `CCOc1cc(NC(=N)c2ccccn2)ccc1-c1ccc(-c2ccc(NC(=N)c3ccccn3)cc2OCC)o1`, the Vd [1] is reported as 22 L/kg, the Activity [2] is reported as “Toxic” and the Activity [3] is reported as 80 U/L. For the same compound, the Activity [4] was 8.1 mg/dL, the Cmax [5] was 4.24 µM and the Activity [6] was “Toxic”. For the same compound, the Cmax [7] was 20 nM, the Activity [8] was 220 U/L and the Activity [9] was 24 mg/dL. The Activity [10] was “Toxic”, the bioavailability [11] was 25% and the AUC [12] was 0.5 µM·h. It also gave a Cmax [13] of 1680 nM and a half-life [14] of 1800 min.

With `CC(C)Oc1cc(NC(=N)c2ccccn2)ccc1-c1ccc(-c2ccc(NC(=N)c3ccccn3)cc2OC(C)C)o1` the inhibition in vivo at 50 mg/kg/day [15] was 76%, the Activity [16] was “Toxic” and the Activity [17] was 135. For the same compound, the half-life [18] was 1440 min, the Activity [19] was 43 and the Activity [20] was 29. The Vd [21] was 54 L/kg, the inhibition in vivo at 100 mg/kg/day [22] was 79% and the Activity [23] was 34. For the same compound, the Activity [24] was “Active”, the inhibition in vivo at 50 mg/kg/day [25] was 70% and the Activity [26] was “Toxic”.
